{"data": "Published values of several laboratories", "read-out": "cell growth or viability"}
{"SMILES": "COc1cc(Nc2nccc(-c3cnn4nc(OC)ccc34)n2)cc(C(F)(F)F)c1", "cell line": "P31-FUJ", "test": "ATP luminescence", "measurement": "IC50", "result": "1.1 µM"}
{"SMILES": "CN(C)CCOc1ccc(-c2nc(-c3ccncc3)c(-c3ccc4c(c3)CC/C4=N\\O)[nH]2)cc1", "cell line": "451Lu", "test": "ATP luminescence", "setting": "72 h", "measurement": "EC50", "result": "0.67 µM"}
{"SMILES": "c1ccc(-c2n(Cc3ccc4ccccc4c3)cc[n+]2Cc2ccc3ccccc3c2)cc1", "cell line": "HOP-92", "test": "SRB", "measurement": "TGI", "result": "2.28 µM"}
{"SMILES": "COc1ccc(-c2ccc(-c3ccc(C(=N)N)nc3)s2)cc1", "cell line": "SN12C", "measurement": "GI50", "result": "1.83 µM"}
{"SMILES": "CCCCc1ccc2[nH]c(NC(=O)OC)nc2c1", "cell line": "CAL-27", "setting": "72 h", "measurement": "IC50", "result": "0.27 µM"}
{"SMILES": "COc1cc(-c2ccc(-c3ccc(C(=N)N)nc3)s2)cc(OC)c1OC", "cell line": "HOP-92", "test": "SRB", "measurement": "GI50", "result": "1.91 µM"}
{"SMILES": "C[C@@H](Oc1cc(-c2cnn(C3CCNCC3)c2)cnc1N)c1c(Cl)ccc(F)c1Cl", "cell line": "M091", "test": "resazurin", "setting": "48 h", "measurement": "GI50", "result": "0.01 µM"}
{"SMILES": "Nc1ncnc2c1ncn2[C@@H]1O[C@H](CO)[C@@H](O)[C@@H]1O", "cell line": "CAL-27", "setting": "72 h", "measurement": "IC50", "result": "> 20 µM"}
{"SMILES": "CCCc1n(Cc2ccc3ccccc3n2)cc[n+]1Cc1ccc2ccccc2c1", "cell line": "HOP-62", "test": "SRB", "measurement": "TGI", "result": "5.38 µM"}
{"SMILES": "CC1(C)CCC(CN2CCN(c3ccc(C(=O)NS(=O)(=O)c4ccc(NCC5CCOCC5)c([N+](=O)[O-])c4)c(Oc4cnc5[nH]ccc5c4)c3)CC2)=C(c2ccc(Cl)cc2)C1", "cell line": "MDCK", "setting": "24 h", "measurement": "EC50", "result": "> 50 µM"}
{"SMILES": "S=C([S][Au-][P+](CCCCCC[P+]([Au-][S]C(=S)n1cccn1)(c1ccccc1)c1ccccc1)(c1ccccc1)c1ccccc1)n1cccn1", "cell line": "UO-31", "measurement": "GI50", "result": "0.933 µM"}
{"SMILES": "Cc1n(Cc2ccc3ccccc3n2)cc[n+]1Cc1ccc2ccccc2c1", "cell line": "HOP-92", "test": "SRB", "measurement": "TGI", "result": "3.81 µM"}
{"SMILES": "Nc1c2c(nc3ccccc13)CCCC2O (stereo not drawn)", "cell line": "CAL-27", "setting": "72 h", "measurement": "IC50", "result": "> 20 µM"}
{"SMILES": "COc1cc(OC)c2nccc(N3CCc4c(cc(Cn5ccnc5)cc4-c4cn(C)nc4C(F)(F)F)C3=O)c2c1", "cell line": "K562", "test": "ATP luminescence", "setting": "5 days", "measurement": "GI50", "result": "7.3 µM"}
{"SMILES": "c1ccc2cc(Cn3cc[n+](Cc4ccc5ccccc5c4)c3)ccc2c1", "cell line": "HOP-92", "test": "SRB", "measurement": "TGI", "result": "1.39 µM"}
